Laboratory results reported in ChEMBL document CHEMBL5154683, “A 5-FU Precursor Designed to Evade Anabolic and Catabolic Drug Pathways and Activated by Pd Chemistry In Vitro and In Vivo” (J Med Chem, 2022).

Legend:
[1] = Prodrug conversion in PBS buffer assessed as 5-Fluorouracil formation by measuring retention time at 100 uM in presence of Pd-resin measured upto 1 hr by UPLC analysis; type: ADME
In short: (§1)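 Prodrug (100 μM in PBS, pH 7.4) shaken at 1200 rpm, 37 °C with 1 mg/mL Pd resins (30 μm). Sampled at 10, 20, 40 min, 1, 3, 6, 24 and 48 h; analyzed by reverse-phase UPLC (C18, 60 °C, UV 254 nm), products identified by retention time against authentic standards.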

[2] = Prodrug conversion in human liver S9 fraction assessed as DH5FU metabolite formation at 1.6 mM incubated for 1 hr in presence of NADPH by 19F-NMR based analysis; type: ADME, subcellular; details: s9, 1 h, 1600 µM
In short: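 Compound added as 150 mM stock in DMSO-d₆, preincubated 5 min at 37 °C with enzyme mixture, then NADPH added (1 mM) and incubated 1 h at 37 °C, 600 rpm; controls without NADPH and without enzymes. Stopped with EtOAc, dried under N₂, redissolved in DMSO-d₆, DH5FU detected by ¹⁹F NMR vs authentic sample.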

[3] = Metabolic stability in rat hepatocytes assessed as intrinsic clearance at 3 uM measured per 10^6 cells by LC-MS/MS analysis; type: ADME, cell-based, Hepatocyte; details: read-out: CLH
In short: (§2)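 Suspended hepatocytes (0.5 × 10⁶ cells/mL) in Williams E medium with 2 mM L-glutamine and 25 mM HEPES at 37 °C, compound added with 0.25% v/v DMSO after preincubation; aliquots quenched into methanol with internal standard at time points, centrifuged, supernatant analyzed by LC-MS/MS; two control compounds included.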

[4] = Metabolic stability in human hepatocytes assessed as intrinsic clearance at 1 uM measured per 10^6 cells by LC-MS/MS analysis; type: ADME, cell-based, Hepatocyte; details: read-out: CLH; in short: as §2
[5] = Metabolic stability in rat hepatocytes assessed as half life at 1 uM by LC-MS/MS analysis; type: ADME, cell-based, Hepatocyte; in short: as §2
[6] = Apparent permeability across apical to basolateral side in human Caco-2 cells at 10 uM measured after 120 mins by LC-MS/MS analysis; type: ADME, cell-based
In short: (§3)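 Caco-2 cells (P40-60) seeded at 1 × 10⁵ cells/cm² on Transwells, used on day 20; rinsed and equilibrated 40 min in HBSS pH 7.4. Compound at 10 μM in HBSS, 1% v/v DMSO, added apically (A–B) or basolaterally (B–A); 120 min at 37 °C, 5% CO₂. Lucifer yellow monitored monolayer integrity; LC-MS/MS with eight-point calibration; recovery from C₀ and both compartments.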

[7] = Apparent permeability across apical to basolateral side in human Caco-2 cells assessed as drug recovery at 10 uM measured after 120 mins by LC-MS/MS analysis; type: ADME, cell-based; details: read-out: Drug recovery; in short: as §3
[8] = Efflux ratio of apparent permeability across basolateral to apical side over apical to basolateral side in human Caco2 cells at 10 uM measured after 120 mins by LC-MS/MS analysis; type: ADME, cell-based; details: Caco-2; in short: as §3
[9] = Plasma protein binding in rat at 5 uM; type: ADME, cell-free; details: read-out: PPB (converted)
In short: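 Binding of compound at 5 μM measured in rat and human plasma, with compound recovery determined; n = 3.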

[10] = Drug metabolism in PBS buffer assessed as dealkylation of parent compound causing metabolite formation at 100 uM in presence of palladium resin; type: ADME; in short: as §1
[11] = Stability in Sprague-Dawley rat hepatocytes assessed as parent compound remaining at 10 uM measured after 60 mins by UPLC analysis; type: ADME, cell-based, Hepatocyte; details: read-out: Stability
In short: (§4)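 Cryopreserved male Sprague–Dawley rat or male human hepatocytes (0.5 × 10⁶ cells/mL) in Leibovitz buffer with 10 μM compound, 37 °C, shaken 700 rpm, 60 min. Samples at 0 and 60 min quenched 1:1 with ice-cold acetonitrile; supernatant analyzed by UPLC–QToF MS (positive ion). Hepatocyte-only and buffer-only negatives; verapamil and 7-hydroxycoumarin as viability controls.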

[12] = Stability in human hepatocytes assessed as parent compound remaining at 10 uM measured after 60 mins by UPLC analysis; type: ADME, cell-based, Hepatocyte; details: read-out: Stability; in short: as §4
[13] = Cmax in male Wistar Han rat at 10 mg/kg, po administered as single dose measured upto 24 hrs; type: ADME, organism-based; design: time < 24 hrs, dose 10 mg/kg, route po; details: in vivo
In short: (§5)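 Male jugular-vein-cannulated Wistar Han rats, 263–319 g, single dose. IV: 1 mg/kg as 2 mL/kg of 0.5 mg/mL in 5% DMSO/95% HPCD (20% w/v), not fasted. PO: 10 mg/kg as 5 mL/kg of 2 mg/mL suspension in 5% DMSO/95% tween 80/HPCD vehicle, fasted overnight. Serial cannula blood sampling 0.083/0.25–24 h (n = 3/route); parent quantified by QToF against calibration curve.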

[14] = Volume of distribution at steady state in male Wistar Han rat at 1 mg/kg, iv administered as single dose measured upto 24 hrs; type: ADME, organism-based; details: in vivo, read-out: Vdss
In short: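 Male jugular-vein-cannulated Wistar Han rats (n = 3, 263–319 g, not fasted) given 1 mg/kg IV as 2 mL/kg of 0.5 mg/mL solution in 5% DMSO/95% HPCD (20% w/v). Serial blood via cannula from 0.083 to 24 h, mixed with heparinized water and stored at –20 °C. Parent quantified by QToF against a calibration curve.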

[15] = AUC (0 to t) in male Wistar Han rat at 1 mg/kg, iv administered as single dose measured upto 24 hrs; type: ADME, organism-based; design: dose 1 mg/kg, time < 24 hrs, route iv; details: in vivo; in short: as §5
[16] = AUC (0 to t) in male Wistar Han rat at 10 mg/kg, po administered as single dose measured upto 24 hrs; type: ADME, organism-based; design: time < 24 hrs, dose 10 mg/kg, route po; details: in vivo; in short: as §5
[17] = Mean residence time in male Wistar Han rat at 1 mg/kg, iv administered as single dose measured upto 24 hrs; type: ADME, organism-based; details: in vivo; in short: as §5
[18] = Tmax in male Wistar Han rat at 1000 mg/kg, po administered as single dose measured upto 24 hrs; type: ADME, organism-based; details: in vivo
In short: (§6)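 Single oral dose 1000 mg/kg in male and female rats, dosing volume 10 mL/kg (n = 6); animals observed 14 days with clinical checks, functional/neurobehavioral tests and body weight, necropsy on d15; exposure parameters from the toxicokinetic arm of this study.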

[19] = Mean residence time in male Wistar Han rat at 1000 mg/kg, po administered as single dose measured upto 24 hrs; type: ADME, organism-based; details: in vivo; in short: as §6
[20] = Toxicity in female Wistar Han rat assessed as change in body weight at 1000 mg/kg, po administered as single dose measured over 14 days; type: organism-based; details: in vivo, 336 h, time > 14 day
In short: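 Single oral dose of 1000 mg/kg at 10 mL/kg to male and female rats (n = 6), then 14 d observation. Morbidity and mortality checked twice daily. Clinical signs recorded predose, twice on dosing day, then daily. FOB on d1, d7 or d14. Body weight on d1, 2, 5, 8, 11 and 14. Gross necropsy on d15.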

[21] = Drug metabolism in BALB/c mouse bearing HCT-116 tumor assessed as release of 5-FU in plasma at 75 to 150 mg/kg, po administered for 7 days; type: ADME, organism-based; details: in vivo, 168 h, dose 75-150 mg/kg, time 7 day
In short: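 Same HCT116-bearing BALB/c nude mice with intratumoral Pd resins and 7-day oral dosing at 75 or 150 mg/kg; blood collected by microsampling on day 7, 2 h after administration, plasma frozen at –20 °C for analysis.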

C#CCOc1ncc(F)c(OCC#C)n1
Retention_time [1]: 0.78 min | Drug metabolism [2]: Metabolite_Notdetected | hepatocyte CLint at 3 µM [3]: 3.31 µL/min/1e6 cells | hepatocyte CLint at 1 µM [4]: 4.51 µL/min/1e6 cells | half-life at 1 µM [5]: 1.52 h | Papp A→B at 2 h, 10 µM [6]: 28.1 ×10⁻⁶ cm/s | recovery at 2 h, 10 µM [7]: 79.2% | efflux ratio at 2 h, 10 µM [8]: 1.38 | fraction unbound at 5 µM [9]: 0.161 | Drug metabolism [10]: Metabolite_Detected | remaining at 1 h, 10 µM [11]: 95% | remaining at 1 h, 10 µM [12]: > 99% | Cmax [13]: 3610 ng/mL | Vd [14]: 1.76 L/kg | AUC(0-t) at 24 h [15]: 324 ng·h/mL | AUC(0-t) at 24 h [16]: 6080 ng·h/mL | MRT [17]: 0.569 h | Tmax [18]: 1 h | MRT [19]: 9.7 h | Activity [20]: Non-Toxic | Drug metabolism [21]: Metabolite_Detected
